CAL PDZ FP-1: blocks peptide binding to the human CAL PDZ domain | purified CAL PDZ, TMR-peptide fluorescence polarization, 1 h | Q9HD26 | 0.92% of 300,000 active | inhibition, % at 24.9 µM;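 active = mean inhibition of at least 30% with at least half of replicates also reaching 30%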
Rce1 inh: yeast Ras-converting enzyme inhibition | Q03530 | yeast membranes, quenched prenylated peptide cleavage fluorescence | calls only | 0.27% of 290,000 active | AID 2563;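 active = fall in fluorescence gain of 50% or more versus controls, with final raw signal at or below 3038400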
Target sequence (Q03530 whole entry, looked up): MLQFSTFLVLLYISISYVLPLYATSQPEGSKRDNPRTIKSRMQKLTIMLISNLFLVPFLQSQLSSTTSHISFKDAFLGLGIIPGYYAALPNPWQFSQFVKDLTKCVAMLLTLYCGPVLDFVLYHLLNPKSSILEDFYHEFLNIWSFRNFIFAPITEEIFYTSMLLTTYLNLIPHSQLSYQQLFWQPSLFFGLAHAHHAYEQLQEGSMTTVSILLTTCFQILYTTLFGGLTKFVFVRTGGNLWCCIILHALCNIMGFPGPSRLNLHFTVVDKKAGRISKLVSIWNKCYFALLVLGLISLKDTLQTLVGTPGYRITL
CAL PDZ FP-2: human CAL PDZ-peptide interaction inhibition | Q9HD26 | purified CAL PDZ, TMR-peptide fluorescence polarization, 1 h | inhibition, % at 20 µM | 0.02% of 330,000 active | AID 504414;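 active = highest replicate inhibition of at least 40%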
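System: purified tagged CAL PDZ domain construct (CerCALP). Schedule: 1 h incubation at room temperature before polarization reading. Medium: 25 mM sodium phosphate pH 7.4, 150 mM NaCl, TCEP, IgG, Thesit. Read-out: percent inhibition from loss of millipolarization. Measured by: FP readout, S and P plane fluorescence. Probe or stimulus: fluorescent TMR peptide probe.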
ARNT TACC3 PPI: disrupts binding between human ARNT and TACC3; Q9Y6A5; AlphaScreen His-ARNT PAS-B/GST-TACC3 binding, luminescence; TACC3 fragment carries E629A point mutation; 0.66% of 390,000 active; AID 623870; inhibition, % at 9.99 µM;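 active = mean inhibition of replicates at least 50% and at least half of replicates each reaching 50%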
AI-2 QS modul: modulates the Vibrio harveyi AI-2 quorum sensing system. 0.4% of 300,000 active. activity change, % at 7.5 µM. Vibrio harveyi JMH597 AI-2 luminescence/OD600 ratio, 9 h; hits give low values; strain lacks LuxN and CqsS sensors; 0 = neutral-control median; in the data active = activity change below about -75%, passing the limit was not always enough;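 also: luminescence divided by OD600 gain over 9 h not by final OD600 alone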
Hits are given with their value. Compounds with a hit are over-represented: about 1.7% of the library has one in this group of screens.

C/C(=N\NC(=O)CCCNc1ccc(C)cc1)c1ccccn1 was read as CAL PDZ FP-1 inactive, Rce1 inh inactive, CAL PDZ FP-2 inactive, ARNT TACC3 PPI 48 and AI-2 QS modul inactive.
`CCOc1ccccc1NC(=O)N1CCCC(c2nc(-c3ccc(C)o3)no2)C1` (centres undefined) gave CAL PDZ FP-1 76, CAL PDZ FP-2 inactive, ARNT TACC3 PPI inactive and AI-2 QS modul inactive.
Screening O=C(NNc1ccccn1)C(=O)NNS(=O)(=O)c1ccc(F)cc1 returned CAL PDZ FP-1 inactive, Rce1 inh inactive, CAL PDZ FP-2 inactive, ARNT TACC3 PPI 63 and AI-2 QS modul inactive.
`O=C(NNc1ncccc1-n1cccc1)c1ccc(Cl)cc1` gave CAL PDZ FP-1 inactive, Rce1 inh inactive, CAL PDZ FP-2 inactive, ARNT TACC3 PPI inactive and AI-2 QS modul inactive.
For CCNC(=S)N(CCc1ccc(OC)c(OC)c1)Cc1cc2cc(OC)ccc2[nH]c1=O the results were CAL PDZ FP-1 57, Rce1 inh inactive, CAL PDZ FP-2 inactive, ARNT TACC3 PPI inactive and AI-2 QS modul inactive.
Oc1cccc(C=NCc2ccccc2)c1O was read as CAL PDZ FP-1 inactive, Rce1 inh inactive, CAL PDZ FP-2 inactive, ARNT TACC3 PPI inactive and AI-2 QS modul inactive.
Screening Cn1ccsc1=NC(=O)c1ccc([N+](=O)[O-])o1 returned Rce1 inh inactive, CAL PDZ FP-2 inactive and AI-2 QS modul -86.
`COCNc1nc(OCC#N)nc(N(C)C)n1` gave CAL PDZ FP-1 inactive, Rce1 inh inactive, CAL PDZ FP-2 inactive, ARNT TACC3 PPI inactive and AI-2 QS modul inactive.
Screening Cc1cccc(NC(=O)c2ccc([N+](=O)[O-])s2)n1 returned CAL PDZ FP-1 inactive, Rce1 inh inactive, CAL PDZ FP-2 inactive, ARNT TACC3 PPI inactive and AI-2 QS modul inactive.
Screening O=C(CNCCc1ccccc1)N1CCc2ccccc2C1 returned CAL PDZ FP-1 45, Rce1 inh inactive, CAL PDZ FP-2 inactive, ARNT TACC3 PPI inactive and AI-2 QS modul inactive.
For O=C(N/N=C/c1ccccc1)C(O)c1ccccc1 (centres undefined) the results were Rce1 inh inactive, CAL PDZ FP-2 inactive, ARNT TACC3 PPI inactive and AI-2 QS modul inactive.
For O=C(CSc1ccc(F)cc1)Nc1nnc(-c2ccco2)o1 the results were CAL PDZ FP-1 inactive, Rce1 inh inactive, CAL PDZ FP-2 inactive, ARNT TACC3 PPI 49 and AI-2 QS modul inactive.
`O=C(COC(=O)c1cc(-c2cccs2)nc2ccccc12)NC1CCS(=O)(=O)C1` (centres undefined) gave CAL PDZ FP-1 inactive, Rce1 inh inactive, CAL PDZ FP-2 inactive, ARNT TACC3 PPI 49 and AI-2 QS modul inactive.
For CCc1ccccc1NC(=S)N(CCCN(C)C)Cc1cc2cc3c(cc2[nH]c1=O)OCO3 the results were CAL PDZ FP-1 inactive, Rce1 inh active, CAL PDZ FP-2 inactive, ARNT TACC3 PPI inactive and AI-2 QS modul inactive.
Screening Cc1cc(/C=N/NC(=O)c2ccccn2)c(C)n1-c1cccc([N+](=O)[O-])c1 returned CAL PDZ FP-1 inactive, Rce1 inh inactive, CAL PDZ FP-2 inactive, ARNT TACC3 PPI 67.7 and AI-2 QS modul inactive.
CNC[C@@H]1Oc2cc(C#Cc3ccncc3)ccc2S(=O)(=O)N([C@H](C)CO)C[C@H]1C was read as ARNT TACC3 PPI inactive.
C/C=C/c1ccc([C@@H]2[C@H](CO)N(Cc3ccccn3)[C@H]2CNC(=O)CC)cc1 was read as ARNT TACC3 PPI 30.
CCOC(=O)C1(C)Oc2ccccc2C(C(=O)OC)=C1C(=O)OC (centres undefined) was read as CAL PDZ FP-1 active, CAL PDZ FP-2 inactive and ARNT TACC3 PPI inactive.
`Cc1ccc(C)c(NC(=O)c2ncn[nH]2)c1` gave CAL PDZ FP-1 inactive, Rce1 inh inactive, CAL PDZ FP-2 inactive, ARNT TACC3 PPI inactive and AI-2 QS modul inactive.
For CCCCCCC(=O)Nc1ccc(Br)cn1 the results were CAL PDZ FP-1 63.0, Rce1 inh inactive, CAL PDZ FP-2 inactive, ARNT TACC3 PPI inactive and AI-2 QS modul inactive.
`COc1cc(C(=O)Nc2ccc(S(=O)(=O)Nc3onc(C)c3C)cc2)cc(OC)c1OC` gave CAL PDZ FP-1 inactive, Rce1 inh inactive, CAL PDZ FP-2 inactive, ARNT TACC3 PPI inactive and AI-2 QS modul inactive.
Screening Cc1nnc(SCc2cccc3ccccc23)n(N)c1=O returned CAL PDZ FP-1 inactive, Rce1 inh inactive, CAL PDZ FP-2 inactive, ARNT TACC3 PPI inactive and AI-2 QS modul inactive.
`Cc1ccc(C(C)C)c(OCCCCN2CCNCC2)c1` gave CAL PDZ FP-1 inactive, CAL PDZ FP-2 inactive and ARNT TACC3 PPI inactive.
For Cn1cccc1Cc1nnc(SCC(=O)N2CCOCC2)n1-c1ccc(F)cc1 the results were Rce1 inh inactive, CAL PDZ FP-2 inactive, ARNT TACC3 PPI inactive and AI-2 QS modul inactive.
`COCC(=O)N1CC[C@@H]2[C@H](CO)Nc3ccc(-c4cccc(C(=O)N(C)C)c4)cc3[C@@H]21` gave ARNT TACC3 PPI inactive.
For CCC1=[N+](C)c2cccc3cccc(c23)N1C the results were CAL PDZ FP-1 inactive, Rce1 inh inactive, CAL PDZ FP-2 inactive, ARNT TACC3 PPI inactive and AI-2 QS modul inactive.
Cc1ccc(C(=O)NNC(=S)NC(=O)c2ccccc2)cc1 was read as CAL PDZ FP-1 inactive, Rce1 inh inactive, CAL PDZ FP-2 inactive, ARNT TACC3 PPI inactive and AI-2 QS modul -84.
`CNc1nc(NN)nc(Nc2ccccc2)n1` gave CAL PDZ FP-1 58.2, Rce1 inh inactive, CAL PDZ FP-2 inactive, ARNT TACC3 PPI inactive and AI-2 QS modul inactive.
`Cn1c(=O)c2[nH]c(CCc3ccncc3)nc2n(C)c1=O` gave CAL PDZ FP-1 54, CAL PDZ FP-2 inactive and ARNT TACC3 PPI inactive.
Screening COc1ccc(CC(=O)O/N=C(\N)c2ccccn2)cc1OC returned CAL PDZ FP-1 inactive, Rce1 inh inactive, CAL PDZ FP-2 inactive, ARNT TACC3 PPI inactive and AI-2 QS modul inactive.
For O=C(N/N=C1\C/C(=N\NC(=O)c2ccncc2)c2ccccc21)c1ccncc1 the results were Rce1 inh inactive, CAL PDZ FP-2 inactive, ARNT TACC3 PPI 67 and AI-2 QS modul inactive.
Screening CC(C)(C)c1ccc(C(=O)NCc2nnc(SCC(=O)NCc3ccco3)o2)cc1 returned CAL PDZ FP-1 inactive, Rce1 inh inactive, CAL PDZ FP-2 inactive, ARNT TACC3 PPI inactive and AI-2 QS modul inactive.
Screening Nc1nc(NC(=O)C(Cl)(Cl)Cl)nn1-c1ccccc1 returned CAL PDZ FP-1 inactive, Rce1 inh inactive, CAL PDZ FP-2 inactive, ARNT TACC3 PPI 64 and AI-2 QS modul inactive.
`CCOc1cccc(/C=N/NC(=O)c2cc(C3CC3)[nH]n2)c1O` gave CAL PDZ FP-1 inactive, Rce1 inh inactive, CAL PDZ FP-2 inactive, ARNT TACC3 PPI 71.4 and AI-2 QS modul inactive.
`CCOc1cccc(N2CCN(CCNC(=O)Nc3ccc(C)cc3)CC2)c1C` gave CAL PDZ FP-1 37, Rce1 inh inactive, CAL PDZ FP-2 inactive, ARNT TACC3 PPI inactive and AI-2 QS modul inactive.
